Laboratory results reported in ChEMBL document CHEMBL4813946, “Discovery of novel 4-azaaryl-N-phenylpyrimidin-2-amine derivatives as potent and selective FLT3 inhibitors for acute myeloid leukaemia with FLT3 mutations” (Eur J Med Chem, 2021).
Active and inactive are the calls of the source. The rule behind the calls is not given here.

What was measured:
MV4-11 [1] = test: Induction of apoptosis in human MV4-11 cells assessed as early apoptotic cells at 1 x GI50 concentration incubated for 24 hrs by annexin V-FITC and propidium iodide staining based flow cytometry (reference value: 2.12 %); assay type: functional
MV4-11 [2] = test: Induction of apoptosis in human MV4-11 cells assessed as late apoptotic cells at 10 x GI50 concentration incubated for 24 hrs by annexin V-FITC and propidium iodide staining based flow cytometry (reference value: 12.45 %); assay type: functional
MV4-11 [3] = test: Induction of apoptosis in human MV4-11 cells assessed as early apoptotic cells at 5 x GI50 concentration incubated for 48 hrs by annexin V-FITC and propidium iodide staining based flow cytometry (Rvb =1.08 %); assay type: functional
U-937 = test: Induction of apoptosis in human U937 cells assessed as late apoptotic cells at 20 x GI50 concentration incubated for 48 hrs by annexin V-FITC staining based flow cytometry (reference value: 9.82 %); assay type: functional
[4] = target: Receptor-type tyrosine-protein kinase FLT3 (Homo sapiens) (UniProt P36888); test: Inhibition of FLT3-mediated signalling pathway in human MV4-11 cells assessed as inhibition of eIF4E phosphorylation upto 20 x GI50 concentration incubated for 6 hrs by western blot analysis; assay type: cell-based
Sequence of Receptor-type tyrosine-protein kinase FLT3 (Homo sapiens) (P36888 whole entry): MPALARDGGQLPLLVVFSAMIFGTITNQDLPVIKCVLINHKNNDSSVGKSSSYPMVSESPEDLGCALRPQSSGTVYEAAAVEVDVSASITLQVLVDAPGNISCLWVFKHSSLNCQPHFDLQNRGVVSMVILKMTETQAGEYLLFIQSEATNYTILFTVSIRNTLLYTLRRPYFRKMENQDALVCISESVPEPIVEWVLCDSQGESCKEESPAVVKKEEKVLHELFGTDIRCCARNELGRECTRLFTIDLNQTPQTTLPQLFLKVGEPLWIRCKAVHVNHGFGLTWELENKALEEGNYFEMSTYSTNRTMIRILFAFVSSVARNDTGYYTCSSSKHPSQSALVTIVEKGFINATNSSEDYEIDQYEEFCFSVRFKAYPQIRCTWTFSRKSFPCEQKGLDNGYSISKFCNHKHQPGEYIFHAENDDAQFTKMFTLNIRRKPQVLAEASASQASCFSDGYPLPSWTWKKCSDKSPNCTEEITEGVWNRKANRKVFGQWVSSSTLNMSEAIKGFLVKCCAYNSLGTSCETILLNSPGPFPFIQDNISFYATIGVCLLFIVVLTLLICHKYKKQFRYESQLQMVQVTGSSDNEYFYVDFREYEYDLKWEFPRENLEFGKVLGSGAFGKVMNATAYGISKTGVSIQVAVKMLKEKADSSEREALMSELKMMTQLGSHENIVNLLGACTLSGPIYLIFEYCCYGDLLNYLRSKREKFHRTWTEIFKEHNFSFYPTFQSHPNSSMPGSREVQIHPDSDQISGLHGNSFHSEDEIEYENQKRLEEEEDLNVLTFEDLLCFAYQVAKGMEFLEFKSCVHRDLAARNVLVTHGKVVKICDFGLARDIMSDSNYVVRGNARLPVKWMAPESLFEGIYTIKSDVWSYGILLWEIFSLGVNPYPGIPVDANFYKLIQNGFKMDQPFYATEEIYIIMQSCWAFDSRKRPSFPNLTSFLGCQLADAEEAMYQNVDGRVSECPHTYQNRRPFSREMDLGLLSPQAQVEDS
Outline: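 Cells lysed in phosphate lysis buffer with protease inhibitors and protein quantified. Western blots probed phospho and total STAT5, AKT, ERK, S6RP and eIF4E, plus full-length and cleaved PARP and caspase-3, with β-actin as loading control. At least two independent experiments.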

## CC(=O)N1CCN(c2ccc(Nc3nccc(-c4cn(C)c5ncccc45)n3)cc2)CC1
MV4-11 [1]
  Activity: 2.16%
MV4-11 [2]
  Activity: 20.33%
MV4-11 [3]
  Activity: 3.06%
U-937
  Activity: 14.5%
[4]
  inhibition: Active
